Assay results taken from ChEMBL document CHEMBL1143594, “Selective estrogen receptor modulators in the ruthenocene series. Synthesis and biological behavior” (J Med Chem, 2005).

What was measured:
[1] = biological target: Estrogen receptor beta (Homo sapiens) (UniProt Q92731); test: Relative binding affinity for Estrogen receptor beta
[2] = Octanol-water partition coefficient (logP) of the compound measured by RP-HPLC; type: physicochemical
Outline: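 Reverse-phase HPLC capacity factors measured in an organic phase of 85%-60% methanol containing 0.25% octanol, against an aqueous phase of 0.15% n-decylamine in 0.02 M MOPS pH 7.4 made with octanol-saturated water. Extrapolated to 100% aqueous to give kNw. log Po/w = 0.13418 + 0.98452 log kNw.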

Sequence of Estrogen receptor beta (Homo sapiens) (Q92731 whole entry): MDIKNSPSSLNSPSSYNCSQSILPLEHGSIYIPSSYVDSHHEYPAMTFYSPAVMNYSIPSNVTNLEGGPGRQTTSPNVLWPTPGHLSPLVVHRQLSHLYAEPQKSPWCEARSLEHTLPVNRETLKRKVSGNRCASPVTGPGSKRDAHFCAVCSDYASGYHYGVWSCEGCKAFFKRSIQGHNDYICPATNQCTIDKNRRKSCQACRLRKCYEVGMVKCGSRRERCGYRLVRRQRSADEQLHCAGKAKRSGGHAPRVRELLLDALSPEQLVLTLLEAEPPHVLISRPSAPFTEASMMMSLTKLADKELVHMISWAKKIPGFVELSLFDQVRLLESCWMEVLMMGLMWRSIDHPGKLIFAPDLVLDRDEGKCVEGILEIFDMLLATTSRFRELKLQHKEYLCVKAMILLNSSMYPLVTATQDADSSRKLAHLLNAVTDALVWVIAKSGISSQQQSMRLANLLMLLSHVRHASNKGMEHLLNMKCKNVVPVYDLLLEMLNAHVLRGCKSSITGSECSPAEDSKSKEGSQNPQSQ

| Compound | relative binding affinity (RBA) [1] | logP [2] |
| --- | --- | --- |
| C[C@]12CC[C@@H]3c4ccc(O)cc4CC[C@H]3[C@@H]1CC[C@@H]2O [ESTRADIOL] | 100 | 3.5 |
| CC/C(=C(/c1ccc(O)cc1)c1ccc(OCCN(C)C)cc1)c1ccccc1 [listing 1 of 3 here] | 18.5 |  |
| CC/C(=C(/c1ccc(O)cc1)c1ccc(OCCN(C)C)cc1)c1ccccc1 [listing 2 of 3 here] |  | 3.2 |
| CC/C(=C(/c1ccc(O)cc1)c1ccc(OCCN(C)C)cc1)c1ccccc1 [listing 3 of 3 here] |  | 3.4 |
